# The list is not random: actives were taken first. Their share in the collection is about 2.4%.
# E-sel inducer: induces E-selectin expression in human endothelial cells. P16581. HUVEC E-selectin immunofluorescence imaging; normalized: neutral wells 0, TNF-alpha wells 100. activation, % at 7.58 µM. 260,000 tested, 0.37% active;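 active = mean E-selectin-positive cell signal at least 10% of the positive control, reached in at least 60% of replicates, without over 20% cell loss; inconclusive = no rule given, readout overlaps actives, possibly toxicity-flagged; inactive = the rest, including those meeting only one limit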
# Target sequence (P16581 whole entry, looked up): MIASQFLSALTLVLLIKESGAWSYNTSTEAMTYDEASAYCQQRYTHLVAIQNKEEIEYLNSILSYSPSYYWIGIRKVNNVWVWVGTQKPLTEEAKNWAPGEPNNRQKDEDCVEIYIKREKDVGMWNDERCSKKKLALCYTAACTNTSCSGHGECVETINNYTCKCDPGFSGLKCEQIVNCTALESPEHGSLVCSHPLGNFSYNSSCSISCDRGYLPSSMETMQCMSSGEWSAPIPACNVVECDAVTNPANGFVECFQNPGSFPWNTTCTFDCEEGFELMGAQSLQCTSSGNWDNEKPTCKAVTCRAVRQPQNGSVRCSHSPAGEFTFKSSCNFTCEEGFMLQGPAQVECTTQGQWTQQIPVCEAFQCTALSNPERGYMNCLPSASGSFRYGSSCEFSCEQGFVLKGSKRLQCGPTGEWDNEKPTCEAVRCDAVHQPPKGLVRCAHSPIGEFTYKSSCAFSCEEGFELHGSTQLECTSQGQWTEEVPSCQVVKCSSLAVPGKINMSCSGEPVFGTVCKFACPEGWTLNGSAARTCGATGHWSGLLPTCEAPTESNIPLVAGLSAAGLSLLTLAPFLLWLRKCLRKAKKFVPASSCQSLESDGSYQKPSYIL
#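 Test system: HUVEC; input: 3,000 HUVEC/well; measured by: immunofluorescence imaging; read-out: % PE-positive cells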
# LGR2 antag: inhibitors of bursicon-induced Drosophila LGR2 receptor cAMP signaling; HEK293 LGR2, CRE-luciferase, bursicon-stimulated, 4 h; inhibition, % at 9.99 µM; 380,000 tested, 0.35% active; AID 720647;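 active = drop in luminescence signal, shown as inhibition above about 50% in the replicate tests, limit read from the data, passing the limit was not always enough; inconclusive = probably only some replicates passing the limit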;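 also: agonist challenge used bursicon conditioned medium at about half maximal strength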
# EWS-Fli block: EWS/Fli transcriptional activity inhibition | A673 NR0B1-luciferase reporter, viability-normalised | inhibition, % at 12.6 µM | 350,000 tested, 0.67% active | AID 651661;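 active = mean inhibition of at least 50% after viability correction, with every replicate also passing that limit; inconclusive = mean reaches 50% but only one of two replicates passes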;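 also: firefly luciferase signal divided by Alamar Blue viability fluorescence both relative to DMSO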
# Ecoli rRNA inh: inhibitors of bacterial rRNA selective over humanized ribosomes; AID 720706; 350,000 tested, 1.6% active; E. coli WT GFP vs humanized-ribosome RFP mutants, fluorescence, 24 h; hits give low values; DMSO median 0, no signal -100; GFP signal change (wild-type ribosome), % (test concentration not listed);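 active = significant combined selectivity score with lowered wild-type GFP, culture density cut under 30%, mutant RFP and density less affected; inactive = any of these conditions unmet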
# HepG2 cytotox: kills or reduces viability of HepG2 cells; AID 743480; shares compounds with Ecoli rRNA inh; ATP luminescence, 72 h; 30 tested, under 10 active; activity change, negative = cytotoxicity, unspecified at 26 µM;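 active = compounds whose fitted half-maximal signal-loss concentration is at most twice their highest valid dose; inconclusive = flat curve with 30 to 70% signal loss, or poor fit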
# AID977621: growth inhibition of wild-type GFP E. coli, dose response, H69 mutant RFP, cherry-pick | E. coli wild-type GFP strain growth, fluorescence, 24 h | AID 977621 | shares compounds with Ecoli rRNA inh | 1,900 tested, under 10 active | activity change, negative = inhibition at 50 µM;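 active = Wild-type ribosome reporter drop at least double the humanized mutant ribosome reporter drop, growth loss under a set limit; inconclusive = no clear call, values can overlap the other calls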;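 also: wild-type GFP and H69 mutant RFP strains grown together 50/50 in each well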
# AID977628: E. coli growth inhibition, wild-type GFP versus h24 humanized RFP strain, dose response, h24 mutant RFP vs wild-type GFP, cherry-pick | shares compounds with Ecoli rRNA inh | 1,900 tested, under 10 active | activity change, negative = inhibition at 50 µM | E. coli WT GFP strain growth, fluorescence, 24 h;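 active = compound lowering the normal-ribosome reporter at least twice as much as the humanized-ribosome reporter, growth loss under a set limit; inconclusive = no clear call, values can overlap the other calls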;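 also: wild-type GFP and h24 humanized RFP strains co-cultured 1 to 1 per well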
# Active calls of the source: *; ? = inconclusive; nt = no result given; [ ] = dose if it differs, or a comment.
SMILES,E-sel inducer,LGR2 antag,EWS-Fli block,Ecoli rRNA inh,AID977621,AID977628,others
CC(C)Oc1ccc(C(CC(=O)O)NC(=O)C(Sc2ccccc2)c2ccccc2)cc1 (stereo not given),nt,9,8,-27*,-16,nt,
O=C(Nc1ccc(N2CCN(c3ccc(C(F)(F)F)cn3)CC2)nc1)c1cccs1,nt,nt,6,nt,nt,nt,
CCCCCCC(=O)N1CCCC(c2nc(-c3cccc(OC)c3)no2)C1 (stereo not given),nt,-8,-31,-31*,-5.8,?,
Cc1cc(C)c(S(=O)(=O)ON2C(=O)c3ccccc3C2=O)cc1C,nt,-2,nt,nt,nt,nt,
COc1ccccc1C(c1c(N)n(C)c(=O)n(C)c1=O)C(C)[N+](=O)[O-] (stereo not given),0,7,11,13,nt,nt,
CSCCCNC(=S)N1CCN(c2ccc(C(C)=O)cc2)CC1,nt,-3,-6,-7,nt,nt,
Cc1ccc(S(=O)(=O)N2CCOCC2)cc1NC(=O)COc1ccc(-c2nnco2)cc1,nt,6,2,-19*,-16,?,
O=C(COC(=O)C1CC2C=CC1C2)Nc1ccc([N+](=O)[O-])cc1 (stereo not given),nt,-16,-3,-31*,-17,-12,
O=C(CSc1nnc(COc2cccc3cccnc23)o1)c1ccc(F)cc1,nt,5,0,-25*,2.1,-6.4,
Clc1ccc(-c2cn(-c3ccccc3)c3[n+]2CCS3)cc1,nt,-29,8,-18*,-12,?,
Cc1cccc(NC(=O)CN(C)S(=O)(=O)c2cccs2)c1,nt,-26,-4,-27*,-15,?,
CN(C)CCCNC(=O)C[C@H]1CC[C@H](NC(=O)c2ccccc2F)[C@@H](CO)O1,4,-8,-10,nt,nt,nt,
O=C(Cn1c(CO)nc2ccccc21)NCCc1ccc(F)cc1,0,2,11,-19*,?,nt,
Cc1ccc(C(=O)OCC(=O)Nc2ccc(C)c(S(=O)(=O)N3CCCCC3)c2)o1,0,5,-6,-11,nt,nt,
CCCNC(=O)N1CC2(CCN(CC3CC3)CC2)c2c(n(C)c3cc(OC)ccc23)[C@H]1CO,0,10,1,1,nt,nt,
COC(=O)C[C@H]1C[C@@H]2c3cc(NC(=O)Nc4ccc(C(F)(F)F)cc4)ccc3O[C@@H]2[C@H](CO)O1,0,-15,4,-25*,nt,?,
O=C(CC(c1ccccc1)c1cc(Br)ccc1O)N1CCCC1 (stereo not given),-1,-9,7,-20*,nt,?,
C[C@@H]1CCCCO[C@@H](CN(C)C(=O)C2CCCCC2)[C@H](C)CN([C@H](C)CO)C(=O)c2cc(NS(=O)(=O)c3cn(C)cn3)ccc2O1,0,0,4,-1,nt,nt,
Fc1ccc(CSc2nnc(-c3ccco3)o2)cc1,1,-43,-83,-17*,?,1.4,
C=CC[N+]1(CC#Cc2ccccc2)CCCC1,nt,-2,-17,19,nt,nt,
Cc1ccc(C)c(N2CCN(C(=O)CCS(=O)(=O)c3ccc4c(c3)oc(=O)n4C)CC2)c1,nt,6,nt,-19*,-8.6,-4.9,
CCc1nnc(NC(=O)CSc2ncc(-c3ccccc3)[nH]2)s1,nt,-11,-7,-20*,7.7,-0.48,
CCOC(=O)c1c(NC(=O)Cc2cccs2)sc(C)c1C,nt,-12,18,-34*,nt,nt,HepG2 cytotox=11
N/C(=N\OC(=O)Cc1ccccc1)c1cccnc1,nt,-24,nt,nt,nt,nt,
O=C(c1ccccc1)c1ccc2nc(-c3ccc(NC(=O)c4ccccc4Br)cc3)[nH]c2c1,nt,-8,nt,-17*,nt,-13,
SMILES,E-sel inducer,LGR2 antag,EWS-Fli block,Ecoli rRNA inh,AID977621,AID977628,others
CCOc1ccc(C(=O)Nc2cccc3cccnc23)cc1,nt,-22,-17,8,nt,nt,
C[C@H](CO)N1C[C@H](C)[C@H](CN(C)C)Oc2ncc(-c3cccc(C(F)(F)F)c3)cc2C1=O,0,1,-5,3,nt,nt,
O=C(Nc1ccccc1F)N1CCCCN2[C@@H](CO)[C@H](c3ccc(C#Cc4cccnc4)cc3)[C@@H]2C1,0,-9,8,-19*,-8.5,?,
COc1ccc(CN2C(=O)NC(C)(c3ccc(C)cc3)C2=O)cc1F (stereo not given),1,-5,5,-22*,-9.9,?,
Cc1cc(C)c(C#N)c(N2CCN(c3ccccc3)CC2)n1,0,10,5,-26*,nt,nt,HepG2 cytotox=23[12 µM]
COc1ccc(-c2csc(N)n2)cc1F,2,-35,-44,-17*,-5.9,-3.1,
COc1ccc(-c2nnc(COc3ccc(Br)cc3C)o2)cc1,0,-5,8,-19*,?,?,
CC(=O)Nc1cccc(OCCCOc2cccc([N+](=O)[O-])c2)c1,0,-38,-16,-5.5*,-11,-8.9,
CC1=CC(C)(C)N(C(=O)CSc2nnc(C)s2)c2ccc(C)cc21,nt,22,5,-17*,5.1,?,
Cc1sc(-n2cccc2)c(C(=O)O)c1C,7,nt,nt,nt,nt,nt,
CNC(=O)C[C@@H]1CC[C@H]2[C@@H](COC[C@@H](O)CN2C(=O)c2ccccn2)O1,0,16,-15,3,nt,nt,
Cc1nc2ncnn2c(N2CCC(C(=O)NC3CCCC3)CC2)c1Cc1ccccc1,nt,2,-15,-19*,-10,-7.5,
OCCN(Cc1ccccc1)Cc1ccc(F)c(F)c1,nt,14,1,-23*,-11,-9.4,
CCCCCc1nnc(NC(=O)C2COc3ccccc3O2)s1 (stereo not given),-1,-19,-85,-20*,3.7,-11,
Cc1cc(Br)ccc1OCc1nnc(-c2ccccc2)o1,nt,-84,-88,2,nt,nt,
CC(C)Cn1nc(C(=O)Nc2cccc(S(=O)(=O)N3CCCC3)c2)c2ccccc2c1=O,1,-7,19,-5,nt,nt,
O=C(O)c1ccccc1NC(=O)C(c1ccccc1)c1ccccc1,0,-11,7,-30*,-14,-12,
COc1ccc(CC(=O)NC(C)c2ccc3ccccc3c2)cc1 (stereo not given),0,-8,4,-23*,nt,?,
COc1ccc(S(=O)(=O)Nc2ccc3c(c2)C(=O)N([C@H](C)CO)C[C@@H](C)[C@@H](CN(C)Cc2ccc4c(c2)OCO4)OCCCC[C@@H](C)O3)cc1,0,3,12,7,nt,nt,
C[C@H]1CC(=O)N[C@@H](c2ccccc2)C/C=C\C[C@H](c2ccc3c(c2)OCO3)NC1=O,nt,nt,nt,-1,nt,nt,
CC(C)C[C@@H](CSc1ccccc1)N1CCN(CC(C)C)CCC1=O,0,-38,-88,-23*,?,nt,
O=C(CSc1nc2ccccc2[nH]1)Nc1ccc(N2CCOCC2)cc1,0,-20,nt,1,nt,nt,

# Screens as filed in PubChem.
